Reference: ChEMBL document CHEMBL1949570, “Quinoline- and isoquinoline-sulfonamide derivatives of LCAP as potent CNS multi-receptor-5-HT1A/5-HT2A/5-HT7 and D2/D3/D4-agents: the synthesis and pharmacological evaluation” (Bioorg Med Chem, 2012)
Calls of active or inactive are those of the source. No cut-off for these calls is given here.

How the values were obtained:
[1] = target: T1, 5-hydroxytryptamine receptor 1A (Rattus norvegicus, UniProt P19327); test: Displacement of [3H]8-OH-DPAT from rat hippocampus 5-HT1A receptor by liquid scintillation counter; format: tissue-based
T1 sequence (P19327 whole entry): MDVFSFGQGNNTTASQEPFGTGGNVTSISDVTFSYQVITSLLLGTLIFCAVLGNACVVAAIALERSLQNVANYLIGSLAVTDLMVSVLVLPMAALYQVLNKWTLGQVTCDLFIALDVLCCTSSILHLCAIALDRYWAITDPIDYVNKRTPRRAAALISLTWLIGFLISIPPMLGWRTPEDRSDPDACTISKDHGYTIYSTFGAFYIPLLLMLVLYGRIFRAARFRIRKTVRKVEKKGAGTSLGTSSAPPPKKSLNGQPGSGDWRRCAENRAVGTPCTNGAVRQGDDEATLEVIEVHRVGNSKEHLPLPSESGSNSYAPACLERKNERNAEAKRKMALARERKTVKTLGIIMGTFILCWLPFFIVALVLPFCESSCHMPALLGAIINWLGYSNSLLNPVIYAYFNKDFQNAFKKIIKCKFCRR
Procedure, shortened: (§1)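 Competition binding. 5-HT1A: rat hippocampus, [3H]-8-OH-DPAT. 5-HT2A: rat cortex, [3H]-ketanserin. D2: rat striatum, [3H]-spiperone. 5-HT6: human receptor stably in HEK293, [3H]-LSD. 5-HT7: human receptor stably in HEK293, [3H]-5-CT. Vacuum filtration on GF/B filters, ice-cold washes, scintillation counting.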

[2] = target: 5-hydroxytryptamine receptor 2A (Rattus norvegicus, UniProt P14842); test: Displacement of [3H]Ketanserin from rat cortex 5-HT2A receptor by liquid scintillation counter; procedure, shortened: as §1
[3] = target: T2, D(4) dopamine receptor (Homo sapiens) (UniProt P21917); test: Displacement of [3H]-methylspiperone from human cloned dopamine D4 receptor expressed in HEK293 cells at 10 '-7 M by liquid scintillation counter; format: cell-based
T2 sequence (whole entry): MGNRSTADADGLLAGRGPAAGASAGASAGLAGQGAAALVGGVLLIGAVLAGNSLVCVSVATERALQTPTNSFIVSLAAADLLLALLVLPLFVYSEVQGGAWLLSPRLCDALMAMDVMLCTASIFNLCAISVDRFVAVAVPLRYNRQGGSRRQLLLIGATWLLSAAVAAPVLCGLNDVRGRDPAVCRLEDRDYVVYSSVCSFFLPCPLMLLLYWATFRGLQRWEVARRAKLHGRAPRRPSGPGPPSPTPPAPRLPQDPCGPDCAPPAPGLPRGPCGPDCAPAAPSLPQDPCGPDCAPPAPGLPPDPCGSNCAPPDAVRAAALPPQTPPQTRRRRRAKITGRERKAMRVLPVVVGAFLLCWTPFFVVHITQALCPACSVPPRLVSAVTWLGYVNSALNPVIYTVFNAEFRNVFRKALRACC

[4] = target: T2, D(4) dopamine receptor (Homo sapiens); test: Displacement of [3H]-methylspiperone from human cloned dopamine D4 receptor expressed in HEK293 cells at 10 '-6 M by liquid scintillation counter; format: cell-based
[5] = target: D(3) dopamine receptor (Homo sapiens) (UniProt P35462); test: Displacement of [3H]-methylspiperone from human cloned dopamine D3 receptor expressed in HEK293 cells at 10 '-6 M by liquid scintillation counter; format: cell-based
[6] = target: D(3) dopamine receptor (Homo sapiens) (UniProt P35462); test: Displacement of [3H]-methylspiperone from human cloned dopamine D3 receptor expressed in HEK293 cells at 10 '-7 M by liquid scintillation counter; format: cell-based
[7] = test system: Rattus norvegicus; test: Anxiolytic activity in Wistar rat assessed as increase in open arm entries at 2.5 mg/kg after 5 mins by plus-maze test (reference value: 26.3 +/- 2.1 %); format: functional
[8] = test system: Rattus norvegicus; test: Anxiolytic activity in Wistar rat assessed as increase in time spent in open arms at 5 mg/kg after 5 mins by plus-maze test (reference value: 13 +/- 2.3 %); format: functional
[9] = test system: Rattus norvegicus; test: Anxiolytic activity in Wistar rat assessed as increase in time spent in open arms at 2.5 mg/kg after 5 mins by plus-maze test (reference value: 13 +/- 2.3 %); format: functional
[10] = test system: Rattus norvegicus; test: Anxiolytic activity in Wistar rat assessed as increase in time spent in open arms at 1.25 mg/kg after 5 mins by plus-maze test (reference value: 13 +/- 2.3 %); format: functional
[11] = test system: Rattus norvegicus; test: Anxiolytic activity in Wistar rat assessed as increase in open arm entries at 5 mg/kg after 5 mins by plus-maze test (reference value: 26.3 +/- 2.1 %); format: functional
[12] = test system: Rattus norvegicus; test: Anxiolytic activity in Wistar rat assessed as increase in open arm entries at 1.25 mg/kg after 5 mins by plus-maze test (reference value: 26.3 +/- 2.1 %); format: functional
[13] = target: 5-hydroxytryptamine receptor 6 (Homo sapiens, UniProt P50406); test: Displacement of [3H]-LSD from human full length cloned 5HT6 receptor expressed in human HEK293 cells by liquid scintillation counter; format: cell-based; procedure, shortened: as §1
[14] = target: D(2) dopamine receptor (Rattus norvegicus, UniProt P61169); test: Displacement of [3H]-spiperone from rat striatum dopamine D2 receptor by liquid scintillation counter; procedure, shortened: as §1
[15] = target: 5-hydroxytryptamine receptor 7 (Homo sapiens, UniProt P34969); test: Displacement of [3H]5-CT form human cloned 5HT7 receptor expressed in human HEK293 cells by liquid scintillation counter; format: cell-based; procedure, shortened: as §1
[16] = Selectivity ratio of compound Ki for rat hippocampus 5-HT1A receptor to human 5HT7 receptor; format: tissue-based
Procedure, shortened: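 Ratio of Ki values from competition binding: rat hippocampus 5-HT1A with [3H]-8-OH-DPAT versus human 5-HT7 in HEK293 with [3H]-5-CT; Ki by Cheng–Prusoff from 7–9 concentrations in triplicate.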

[17] = test system: Mus musculus; test: Antidepressant activity in mouse assessed as spontaneous locomotor activity 10 to 30 mg/kg; format: functional, organism-based
Procedure, shortened: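 Swiss albino mice given the forced swim doses ip 30 min before; placed individually in cages and channel crossings counted from 2 to 6 min with a multichannel activity monitor, matching the swim test observation period.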

[18] = test system: Mus musculus; test: […] activity in Swiss albino mouse assessed as inhibition of apomorphine-induced climbing behavior administered 10 mins before apomorphine challenge measured for 2 mins; format: functional
Procedure, shortened: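 Male Swiss albino mice; compounds ip in 1% Tween 80 suspension, 10 min before apomorphine 3 mg/kg. Climbing time (2–4 paws on bar wall) recorded for 2 min starting 20 min after apomorphine.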

[19] = test system: Mus musculus; test: […] activity in ip dosed Swiss albino mouse assessed as inhibition of DOI-induced head twitches administered 20 mins before DOI challenge measured for 20 mins; format: functional; settings: for ED50: read-out: ID50 (the source's name)
[20] = test system: Mus musculus; test: Antidepressant activity in Swiss albino mouse assessed as reduction in immobility time at 20 mg/kg measured for 4 mins by forced swim test; format: functional; design: scale not given: the % may be the effect or the level left
Procedure, shortened: (§2)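 Porsolt forced swim in male Swiss albino mice. Drugs ip (10 ml/kg; 1% Tween 80 suspension, imipramine in water) 30 min before. Cylinder 25 cm high, 10 cm diameter, 6 cm water at 23–25 °C, 6 min session; immobility scored over final 4 min. 5–10 mice/dose; one-way ANOVA with Bonferroni.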

[21] = test system: Mus musculus; test: Antidepressant activity in Swiss albino mouse assessed as reduction in immobility time at 10 mg/kg measured for 4 mins by forced swim test; format: functional; design: scale not given: the % may be the effect or the level left; procedure, shortened: as §2
[22] = organism: Mus musculus; test: Antipsychotic activity in CD1 mouse assessed as inhibition of MK-801-induced hyperactivity measuring number of crossings measured every 5 mins for 1 hr; format: functional, organism-based
Procedure, shortened: (§3)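 Male CD-1 mice, one per cage, habituated 30 min; photobeam crossings (ambulation) then counted over 1 h, logged every 5 min. Drugs suspended in 1% aqueous Tween 80 and given ip at 10 ml/kg, 30 min before test. For hyperactivity, MK-801 (0.2 mg/kg, in distilled water) was given ip 15 min before test. 5–10 mice/dose; mean ± SEM, one-way ANOVA with Bonferroni test.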

[23] = test system: Mus musculus; test: Antipsychotic activity in CD1 mouse assessed as reduction in spontaneous locomotor activity measuring number of crossings at 0.5 to 1 mg/kg every 5 mins for 1 hr; format: functional, organism-based
Procedure, shortened: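 Male CD-1 mice; compound or reference ip 30 min before test plus vehicle. After 30 min habituation in individual cages, crossings counted over 1 h, recorded every 5 min; mean ± SEM; one-way ANOVA, Bonferroni.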

[24] = test system: Mus musculus; test: Antipsychotic activity in CD1 mouse assessed as reduction in spontaneous locomotor activity measuring number of crossings at 1.25 to 5 mg/kg every 5 mins for 1 hr; format: functional, organism-based; procedure, shortened: as §3

Chain of 5-hydroxytryptamine receptor 6 (P50406 whole entry): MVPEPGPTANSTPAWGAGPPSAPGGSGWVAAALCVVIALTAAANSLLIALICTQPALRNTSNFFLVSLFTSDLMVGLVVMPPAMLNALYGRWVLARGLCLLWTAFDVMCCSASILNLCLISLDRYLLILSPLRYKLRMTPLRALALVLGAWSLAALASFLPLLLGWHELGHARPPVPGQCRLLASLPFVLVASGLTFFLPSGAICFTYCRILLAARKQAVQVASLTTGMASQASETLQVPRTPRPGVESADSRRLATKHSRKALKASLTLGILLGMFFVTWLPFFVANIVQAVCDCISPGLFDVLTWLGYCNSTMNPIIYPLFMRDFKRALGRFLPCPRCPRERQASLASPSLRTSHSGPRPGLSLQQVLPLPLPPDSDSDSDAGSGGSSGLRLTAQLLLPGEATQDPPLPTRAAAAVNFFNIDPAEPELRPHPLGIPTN
Chain of D(3) dopamine receptor (Homo sapiens) (P35462 whole entry): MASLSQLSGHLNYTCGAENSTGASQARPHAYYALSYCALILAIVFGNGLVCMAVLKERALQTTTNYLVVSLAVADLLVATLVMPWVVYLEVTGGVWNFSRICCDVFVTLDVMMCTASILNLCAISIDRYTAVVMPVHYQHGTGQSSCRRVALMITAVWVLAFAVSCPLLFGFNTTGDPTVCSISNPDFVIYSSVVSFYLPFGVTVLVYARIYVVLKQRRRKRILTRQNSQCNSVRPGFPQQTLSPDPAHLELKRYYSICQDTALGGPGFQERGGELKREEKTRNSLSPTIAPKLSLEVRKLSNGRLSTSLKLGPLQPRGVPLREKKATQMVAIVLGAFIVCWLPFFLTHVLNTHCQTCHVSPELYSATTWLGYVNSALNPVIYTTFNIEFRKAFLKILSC
Chain of 5-hydroxytryptamine receptor 7 (P34969 whole entry): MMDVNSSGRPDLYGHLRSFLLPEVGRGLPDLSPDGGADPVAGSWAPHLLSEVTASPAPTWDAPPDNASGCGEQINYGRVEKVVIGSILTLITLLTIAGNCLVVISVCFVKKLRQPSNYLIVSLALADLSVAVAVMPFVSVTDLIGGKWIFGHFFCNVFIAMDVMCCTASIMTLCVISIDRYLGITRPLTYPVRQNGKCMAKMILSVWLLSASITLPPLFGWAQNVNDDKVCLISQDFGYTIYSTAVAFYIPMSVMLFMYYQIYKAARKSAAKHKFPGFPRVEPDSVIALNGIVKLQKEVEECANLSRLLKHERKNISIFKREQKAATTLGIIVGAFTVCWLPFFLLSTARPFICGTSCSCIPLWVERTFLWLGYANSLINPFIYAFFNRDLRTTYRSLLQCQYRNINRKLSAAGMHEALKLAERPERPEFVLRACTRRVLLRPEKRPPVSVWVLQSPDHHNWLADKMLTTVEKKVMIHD
Chain of 5-hydroxytryptamine receptor 2A (P14842 whole entry): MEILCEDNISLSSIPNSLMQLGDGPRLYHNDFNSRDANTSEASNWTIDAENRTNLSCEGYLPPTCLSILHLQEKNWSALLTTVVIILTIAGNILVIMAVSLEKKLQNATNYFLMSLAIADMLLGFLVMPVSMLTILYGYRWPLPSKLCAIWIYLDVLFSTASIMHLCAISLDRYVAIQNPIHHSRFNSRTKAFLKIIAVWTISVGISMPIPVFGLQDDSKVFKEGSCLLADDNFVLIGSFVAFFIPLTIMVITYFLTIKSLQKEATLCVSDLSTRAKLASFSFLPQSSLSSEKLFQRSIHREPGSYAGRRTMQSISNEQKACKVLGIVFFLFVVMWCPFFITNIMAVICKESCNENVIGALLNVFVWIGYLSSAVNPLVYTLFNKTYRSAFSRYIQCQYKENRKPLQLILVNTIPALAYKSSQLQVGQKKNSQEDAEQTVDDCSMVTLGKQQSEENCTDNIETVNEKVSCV
Chain of D(2) dopamine receptor (P61169 whole entry): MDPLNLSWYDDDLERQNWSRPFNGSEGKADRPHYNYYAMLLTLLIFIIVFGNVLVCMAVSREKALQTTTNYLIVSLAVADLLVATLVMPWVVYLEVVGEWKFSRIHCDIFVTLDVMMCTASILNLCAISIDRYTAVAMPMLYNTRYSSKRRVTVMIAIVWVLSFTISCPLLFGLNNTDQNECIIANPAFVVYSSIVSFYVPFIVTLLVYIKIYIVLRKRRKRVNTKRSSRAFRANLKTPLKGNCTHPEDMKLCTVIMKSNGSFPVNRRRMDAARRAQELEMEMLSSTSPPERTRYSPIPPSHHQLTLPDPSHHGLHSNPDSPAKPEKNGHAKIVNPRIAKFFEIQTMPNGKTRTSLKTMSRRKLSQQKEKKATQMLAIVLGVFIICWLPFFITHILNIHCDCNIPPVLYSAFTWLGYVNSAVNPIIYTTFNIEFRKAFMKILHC

O=S(=O)(c1ccc2cccnc2c1)N1CCC(CN2CCN(c3ccc(Cl)cc3)CC2)CC1
Ki [1]: 338 nM | Ki [2]: 761 nM

O=S(=O)(NCCCCN1CCN(c2ccc(Cl)cc2)CC1)c1cncc2ccccc12
Ki [1]: 1000 nM | Ki [2]: 211 nM

O=S(=O)(NCCCCN1CCN(c2ccc(Cl)cc2)CC1)c1cnc2ccccc2c1
inhibition [3]: 37% | Ki [1]: 771 nM | inhibition [4]: 78% | inhibition [5]: 82% | inhibition [6]: 46% | Ki [2]: 56 nM

CN1C(=O)CN=C(c2ccccc2)c2cc(Cl)ccc21 [DIAZEPAM]
Activity [7]: 46.6% | Activity [8]: 21.8% | Activity [9]: 28.5% | Activity [10]: 29.7% | Activity [11]: 35.4% | Activity [12]: 63.7%

Cl.O=S(=O)(c1cnc2ccccc2c1)N1CCC(CCN2CCN(c3ccc(Cl)cc3)CC2)CC1
Ki [13]: 24800 nM | inhibition [3]: 63% | Ki [14]: 56 nM | Ki [15]: 40 nM | Ki [1]: 8300 nM | Ratio Ki [16]: 207 | inhibition [4]: 90% | Activity [17]: inactive | inhibition [18]: Dose-dependent effect | ED50 ([18]; read-out: ID50 (the source's name)): 25 mg/kg | inhibition [19]: Dose-dependent effect | ED50 [19]: 5.12 mg/kg | inhibition [5]: 90% | inhibition [6]: 52% | Ki [2]: 31 nM

O=S(=O)(NCCCCN1CCN(c2ccc(Cl)cc2)CC1)c1ccc2cccnc2c1
Ki [13]: 1730 nM | Ki [15]: 381 nM | Ki [1]: 868 nM | Ki [2]: 63 nM

O=S(=O)(NCCCCN1CCN(c2cccc(Cl)c2)CC1)c1cccc2ccccc12
Ki [13]: 127 nM | Ki [15]: 36 nM | Ki [1]: 397 nM | Ratio Ki [16]: 10 | Ki [2]: 268 nM

O=S(=O)(NCCCN1CCN(c2ccc(Cl)cc2)CC1)c1cncc2ccccc12
Ki [1]: 888 nM

O=S(=O)(NCCCCN1CCN(c2ccc(Cl)cc2)CC1)c1ccc2ncccc2c1
Ki [1]: 2030 nM | Ki [2]: 44 nM

O=S(=O)(NCCCCN1CCN(c2cccc(Cl)c2)CC1)c1cccc2cccnc12
Ki [13]: 3760 nM | Ki [15]: 25 nM | Ki [1]: 74 nM | Ki [2]: 152 nM

CN(C)CCCN1c2ccccc2CCc2ccccc21.Cl [IMIPRAMINE HYDROCHLORIDE]
Activity [20]: 52% | Activity [21]: 26.5%

O=S(=O)(c1cnc2ccccc2c1)N1CCC(CN2CCN(c3ccc(Cl)cc3)CC2)CC1
Ki [1]: 462 nM | Ki [2]: 6000 nM

O=S(=O)(NCCCCN1CCN(c2cccc(Cl)c2)CC1)c1cnc2ccccc2c1
inhibition [3]: 30% | inhibition [5]: 94% | inhibition [6]: 70% | Ki [2]: 22 nM

O=C(CCCN1CCC(O)(c2ccc(Cl)cc2)CC1)c1ccc(F)cc1
inhibition [22]: Dose-dependent effect | Activity [23]: Active

O=S(=O)(NCCCCN1CCN(c2cccc(Cl)c2)CC1)c1ccc2ncccc2c1
Ki [2]: 42 nM

O=S(=O)(NCCCN1CCN(c2cccc(Cl)c2)CC1)c1cnc2ccccc2c1
Ki [2]: 206 nM

O=S(=O)(NCCCCN1CCN(c2cccc(Cl)c2)CC1)c1ccc2ccccc2c1
Ki [1]: 497 nM | Ki [2]: 22 nM

O=S(=O)(NCCCCCN1CCN(c2ccc(Cl)cc2)CC1)c1cnc2ccccc2c1
Ki [1]: 5800 nM | Ki [2]: 114 nM

CN1CCN(C2=Nc3cc(Cl)ccc3Nc3ccccc32)CC1
inhibition [22]: Dose-dependent effect | Activity [24]: Active

O=C(c1ccc(F)cc1)C1CCN(CCn2c(=O)[nH]c3ccccc3c2=O)CC1 [KETANSERIN]
ED50 [19]: 0.12 mg/kg
